Results reported in article PMC7233370 (Journal of medicinal chemistry, 2020).
“Also recorded” adds a separate entry of the source. Values belong to the compound of their own block, whether it stands above or below them.

How the values were obtained:
[1] = biological target: T1, hGYS1Δ634S8,11N (Homo sapiens, UniProt P13807, S11N/S8N); assay: 14C-glucose incorporation assay, hGYS1Δ634S8,11N inhibition; type: biochemical; settings: read-out: inhibition of truncated hGYS1 (hGYS1Δ634S8,11N)
T1 sequence (P13807 1-634 S8N/S11N limits assumed): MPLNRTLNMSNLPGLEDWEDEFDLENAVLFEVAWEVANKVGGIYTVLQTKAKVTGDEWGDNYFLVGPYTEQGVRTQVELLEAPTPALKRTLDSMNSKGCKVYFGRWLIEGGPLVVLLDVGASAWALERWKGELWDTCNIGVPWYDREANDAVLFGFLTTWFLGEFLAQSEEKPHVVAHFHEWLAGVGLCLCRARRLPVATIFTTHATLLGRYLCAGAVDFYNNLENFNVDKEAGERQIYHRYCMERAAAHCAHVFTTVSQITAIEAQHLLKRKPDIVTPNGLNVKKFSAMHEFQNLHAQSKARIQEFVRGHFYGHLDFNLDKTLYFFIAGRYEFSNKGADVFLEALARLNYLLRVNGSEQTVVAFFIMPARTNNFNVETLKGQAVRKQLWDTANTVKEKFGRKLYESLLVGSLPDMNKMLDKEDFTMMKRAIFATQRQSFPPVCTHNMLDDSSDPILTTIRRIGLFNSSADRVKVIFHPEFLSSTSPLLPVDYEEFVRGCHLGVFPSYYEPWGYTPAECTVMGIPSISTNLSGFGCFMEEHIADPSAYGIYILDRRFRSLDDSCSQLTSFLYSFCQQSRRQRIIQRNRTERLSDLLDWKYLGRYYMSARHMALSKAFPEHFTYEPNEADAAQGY

[2] = biological target: T2, yGsy2p (Saccharomyces cerevisiae, UniProt P27472); assay: 14C-glucose incorporation assay, yGsy2p inhibition; type: biochemical; settings: co-variation of UDPG and inhibitor
T2 sequence (P27472 1-705): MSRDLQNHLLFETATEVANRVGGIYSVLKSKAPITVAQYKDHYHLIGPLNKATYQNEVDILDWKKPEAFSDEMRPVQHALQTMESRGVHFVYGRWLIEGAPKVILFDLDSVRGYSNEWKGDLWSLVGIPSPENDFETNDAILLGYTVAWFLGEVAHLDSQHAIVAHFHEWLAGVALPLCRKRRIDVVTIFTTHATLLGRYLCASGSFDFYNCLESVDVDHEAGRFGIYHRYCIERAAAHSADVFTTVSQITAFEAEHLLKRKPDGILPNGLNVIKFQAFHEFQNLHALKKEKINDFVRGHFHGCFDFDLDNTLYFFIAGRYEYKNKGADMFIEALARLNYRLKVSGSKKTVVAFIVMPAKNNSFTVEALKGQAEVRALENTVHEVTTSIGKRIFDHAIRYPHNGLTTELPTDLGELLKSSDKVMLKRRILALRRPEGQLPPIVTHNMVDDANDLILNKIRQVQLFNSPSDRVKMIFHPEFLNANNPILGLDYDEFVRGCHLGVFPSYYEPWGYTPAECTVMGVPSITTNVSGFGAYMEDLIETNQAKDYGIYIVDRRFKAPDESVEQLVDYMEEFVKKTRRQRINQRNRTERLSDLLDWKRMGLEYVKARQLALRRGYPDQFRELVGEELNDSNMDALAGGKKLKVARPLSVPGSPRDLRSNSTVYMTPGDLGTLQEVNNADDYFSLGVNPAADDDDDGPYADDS

[3] = biological target: T3, GS activity in Rat-1 cell lysates (Rattus norvegicus, UniProt A2RRU1); assay: GS activity in Rat-1 cell lysates, 14C-glucose incorporation; type: biochemical; settings: 100 μM compound; 0.75 mg/mL lysate; 0.2 mM UDPG, 1 mM G6P
T3 sequence (A2RRU1 1-738): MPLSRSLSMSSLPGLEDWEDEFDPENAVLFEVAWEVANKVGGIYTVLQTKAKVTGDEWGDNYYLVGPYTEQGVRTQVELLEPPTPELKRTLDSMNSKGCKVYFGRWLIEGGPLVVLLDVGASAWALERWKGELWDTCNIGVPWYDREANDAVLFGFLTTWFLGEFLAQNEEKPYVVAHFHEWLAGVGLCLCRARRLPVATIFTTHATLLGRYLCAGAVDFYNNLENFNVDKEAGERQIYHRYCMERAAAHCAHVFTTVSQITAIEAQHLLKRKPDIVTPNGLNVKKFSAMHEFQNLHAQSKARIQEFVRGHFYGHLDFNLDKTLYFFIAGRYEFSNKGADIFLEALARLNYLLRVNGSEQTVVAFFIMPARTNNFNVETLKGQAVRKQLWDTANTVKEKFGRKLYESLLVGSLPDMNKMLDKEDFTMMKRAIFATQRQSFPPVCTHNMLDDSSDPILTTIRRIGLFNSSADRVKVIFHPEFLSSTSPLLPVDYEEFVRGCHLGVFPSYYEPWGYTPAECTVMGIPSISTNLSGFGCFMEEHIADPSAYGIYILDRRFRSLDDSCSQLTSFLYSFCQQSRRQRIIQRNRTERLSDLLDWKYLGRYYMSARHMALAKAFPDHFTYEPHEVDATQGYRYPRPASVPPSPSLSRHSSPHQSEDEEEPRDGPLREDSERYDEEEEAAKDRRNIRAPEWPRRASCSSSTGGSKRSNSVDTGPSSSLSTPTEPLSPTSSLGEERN
Outline: (§1)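 Rat-1 fibroblasts were grown in DMEM/10% FBS to confluence. Cells were lysed in EDTA/EGTA/NaF buffer with protease inhibitors, vanadate and Triton, freeze-scraped, sonicated, and the lysate diluted 2-fold. Assay: 50 mM Tris-HCl pH 7.8, 6.7 mg/ml glycogen, 0.2 mM UDPG, 1 mM G6P, 2% DMSO, test compound 100 µM. Read-out: 14C-glucose incorporation as % of DMSO control.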

[4] = biological target: T4, GS activity in HEK293-PTG cell lysates (Homo sapiens, UniProt P13807); assay: GS activity in HEK293-PTG cell lysates, 14C-glucose incorporation; type: biochemical; settings: 100 μM compound; 0.15 mg/mL lysate; 0.2 mM UDPG, 1 mM G6P
T4 sequence (P13807 1-737): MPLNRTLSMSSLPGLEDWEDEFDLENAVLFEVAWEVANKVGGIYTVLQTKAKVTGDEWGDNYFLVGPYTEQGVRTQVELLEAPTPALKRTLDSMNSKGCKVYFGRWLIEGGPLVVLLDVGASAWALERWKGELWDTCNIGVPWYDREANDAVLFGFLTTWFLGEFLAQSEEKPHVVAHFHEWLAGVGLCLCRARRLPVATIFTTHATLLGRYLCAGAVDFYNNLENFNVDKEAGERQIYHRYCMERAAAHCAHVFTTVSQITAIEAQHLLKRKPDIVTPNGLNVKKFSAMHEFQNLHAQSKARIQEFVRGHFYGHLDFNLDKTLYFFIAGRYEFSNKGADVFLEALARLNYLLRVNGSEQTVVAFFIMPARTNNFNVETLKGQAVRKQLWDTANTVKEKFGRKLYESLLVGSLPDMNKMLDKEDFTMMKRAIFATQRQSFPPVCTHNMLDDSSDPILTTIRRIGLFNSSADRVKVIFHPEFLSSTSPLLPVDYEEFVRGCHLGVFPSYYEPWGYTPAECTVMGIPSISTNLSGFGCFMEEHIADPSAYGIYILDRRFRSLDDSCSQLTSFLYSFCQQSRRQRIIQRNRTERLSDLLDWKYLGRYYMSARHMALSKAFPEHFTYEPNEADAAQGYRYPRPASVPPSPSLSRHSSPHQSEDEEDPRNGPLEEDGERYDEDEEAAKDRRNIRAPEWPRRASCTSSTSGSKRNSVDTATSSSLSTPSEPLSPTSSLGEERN
Outline: as §1, with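 “HEK293 cells stably transfected with mouse PTG (hygromycin-selected mixed clones)” for “Rat-1 fibroblasts”, “grown” for “grown in DMEM/10% FBS”, “10-fold.” for “2-fold.”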

[5] = biological target: yGsy2p Y513L mutant (Saccharomyces cerevisiae, UniProt P27472, Y513L); assay: Inhibition of yGsy2p active-site mutant Y513L; type: biochemical; settings: saturating G6P (7.2 mM)
Sequence of yGsy2p Y513L mutant (P27472 whole entry Y513L): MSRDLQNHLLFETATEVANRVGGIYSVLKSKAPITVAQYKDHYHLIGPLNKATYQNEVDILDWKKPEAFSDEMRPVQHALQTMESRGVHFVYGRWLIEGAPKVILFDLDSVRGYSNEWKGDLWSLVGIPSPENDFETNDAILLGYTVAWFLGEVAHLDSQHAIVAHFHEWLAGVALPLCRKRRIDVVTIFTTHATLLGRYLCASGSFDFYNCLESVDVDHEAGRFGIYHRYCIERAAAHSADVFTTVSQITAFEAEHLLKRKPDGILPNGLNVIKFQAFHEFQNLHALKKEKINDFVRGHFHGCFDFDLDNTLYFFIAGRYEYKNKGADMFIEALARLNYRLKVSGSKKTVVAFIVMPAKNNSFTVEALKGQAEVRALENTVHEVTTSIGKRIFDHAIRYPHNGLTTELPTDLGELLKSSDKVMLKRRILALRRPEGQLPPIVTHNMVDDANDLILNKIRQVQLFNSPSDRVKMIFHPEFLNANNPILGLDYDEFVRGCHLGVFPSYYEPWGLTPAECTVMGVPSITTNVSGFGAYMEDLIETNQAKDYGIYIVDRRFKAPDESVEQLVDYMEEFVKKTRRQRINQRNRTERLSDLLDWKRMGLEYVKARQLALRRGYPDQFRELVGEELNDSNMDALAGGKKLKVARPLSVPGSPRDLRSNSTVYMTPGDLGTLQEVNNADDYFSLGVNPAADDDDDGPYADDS

[6] = biological target: T5, wild-type hGYS1 (Homo sapiens, UniProt P13807); assay: 14C-glucose incorporation assay, wild-type hGYS1 inhibition; type: biochemical; settings: for improvement in potency toward hGYS1 relative to H23: ratio of IC50 values versus H23
T5 sequence (P13807 1-737): T4 sequence (P13807 1-737)

[7] = biological target: T2, yGsy2p; assay: Fluorescence polarization saturation binding of tracer to yGsy2p
Outline: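 Yeast Gsy2p titrated from 0 to 50 µM against 20 nM final fluorescein-labelled glucosamine-6-phosphate tracer in 15 mM Tris-HCl pH 7.8, 15 mM NaCl. Incubated 10 min at 25°C, then polarization read (ex 485/em 535 nm, mP). Saturation curve fitted to a hyperbolic equation for Kd. Triplicate.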

[8] = biological target: T6, hGYS1 (Homo sapiens, UniProt P13807); assay: Activation of hGYS1 by G6P or GlcN6P, 14C-glucose incorporation assay; type: biochemical
T6 sequence (P13807 1-737): T4 sequence (P13807 1-737)
Outline: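 Full-length human GYS1 was expressed in insect cells. Radiochemical 14C-glucose incorporation assay run at varied G6P or GlcN6P. % activation was plotted against activator concentration and fitted to a hyperbolic binding equation to give AC50. Done in triplicate.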

[9] = biological target: T2, yGsy2p; assay: Fluorescence polarization competitive displacement of tracer from yGsy2p; type: binding
Outline: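 Fluorescein-labelled glucosamine-6-phosphate tracer at 20 nM final with 4.2 µM yeast Gsy2p in 15 mM Tris-HCl pH 7.8, 15 mM NaCl. Unlabelled G6P titrated from 0.68 µM to 40 mM. Incubated 10 min at 25°C, then polarization read (ex 485/em 535 nm, mP). EC50 of the displacement fit taken as Kd. Triplicate.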

[10] = biological target: T6, hGYS1; assay: Fluorescence polarization displacement of tracer from hGYS1; type: binding; settings: FP assay with hGYS1
[11] = biological target: T2, yGsy2p; assay: Activation of yGsy2p by G6P, 14C-glucose incorporation assay; type: biochemical
Outline: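 His-tagged yeast Gsy2p was expressed in E. coli BL21(DE3) and purified by Ni-NTA then Q-Sepharose. Radiochemical 14C-glucose incorporation assay run at varied G6P. % activation was fitted to a hyperbolic binding equation to give AC50. Done in triplicate.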

inhibition at 100 µM [1]: > 20%
mode of inhibition of yGsy2p with respect to varied UDPG [2]: competitive
reduction of synthase activity in Rat-1 cell lysate [3]: did not significantly inhibit
reduction of synthase activity in HEK293-PTG cell lysate [4]: did not significantly inhibit
Structure (SMILES): COc1cc(-c2c(-c3ccccc3)ncn2CCC2CCCN2C)ccc1O (racemic) [Compound H23, (rac)-2-methoxy-4-(1-(2-(1-methylpyrrolidin-2-yl)ethyl)-4-phenyl-1H-imidazol-5-yl)phenol]

Structure (SMILES): Oc1ccc(-c2c(-c3ccc(O)c(O)c3O)n[nH]c2C(F)(F)F)cc1 [Compound 23, 4-(4-(4-hydroxyphenyl)-3-(trifluoromethyl)-1H-pyrazol-5-yl)pyrogallol]
inhibition of Y513L mutant compared with wild-type yGsy2p [5]: compromised; also recorded: decreased potency
improvement in potency toward hGYS1 relative to H23 [6]: more than 300 fold
mode of inhibition for wild-type hGYS1 ([6]; versus UDPG): competitive

Structure (SMILES): O=c1ccn([C@@H]2O[C@H](COP(=O)(O)OP(=O)(O)O)[C@@H](O)[C@H]2O)c(=O)[nH]1 [UDP, reference compound]
mode of inhibition of yGsy2p with respect to varied UDPG [2]: competitive

improvement in potency toward hGYS1 relative to H23 [6]: 16 fold
Structure (SMILES): Cc1[nH]nc(-c2ccc(O)c(O)c2O)c1-c1ccc(Cl)cc1 [Compound 11]

Kd [7]: 7.6 ± 0.7 µM
Structure (SMILES): O=C(CSCCC(=O)N[C@@H]1[C@@H](O)[C@H](O)[C@@H](COP(=O)(O)O)O[C@H]1O)Nc1ccc(-c2c3ccc(=O)cc-3oc3cc(O)ccc23)c(C(=O)O)c1 [GlcN6P-fluorescein-5-Ex]

reduction of synthase activity in Rat-1 cell lysate [3]: did not significantly inhibit
reduction of synthase activity in HEK293-PTG cell lysate [4]: did not significantly inhibit
improvement in potency toward hGYS1 relative to H23 [6]: 2 fold
Structure (SMILES): O=C(O)CCc1ccc(-c2ccccc2)n1-c1ccc(O)cc1 [Compound 7]

AC50 [8]: 5900 ± 100 µM
Structure (SMILES): N[C@H]1C(O)O[C@H](COP(=O)(O)O)[C@@H](O)[C@@H]1O (stereo partly drawn) [GlcN6P, glucosamine-6-phosphate]

Structure (SMILES): O=C[C@H](O)[C@@H](O)[C@H](O)[C@H](O)COP(=O)(O)O [Compound G6P, glucose-6-phosphate]
Kd [9]: 70.9 ± 3.6 µM
AC50 [8]: 1600 ± 100 µM
displacement of GlcN6P-coupled fluorophore or fluorophore alone from hGYS1 [10]: unable to displace
AC50 [11]: 98.1 ± 3.1 µM
